{"source": "ChEMBL document CHEMBL3091313", "about": "“Amino acids derived benzoxazepines: design, synthesis and antitumor activity” (Bioorg Med Chem Lett, 2013)", "key": {"MDA-MB-231 [1]": {"test_system": "MDA-MB-231", "assay": "Cell cycle arrest in human MDA-MB-231 cells assessed as apoptosis at 3 uM after 24 hrs using propidium iodide staining by flow cytometry (reference value: 0.10 %)", "type": "functional"}, "MCF7 [2]": {"test_system": "MCF7", "assay": "Induction of apoptosis in human MCF7 cells assessed as late apoptotic cells at 3 uM after 24 hrs using annexin V/PI staining by flow cytometry (reference value: 6.46 %)", "type": "functional", "summary_of_the_method": "(§1)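 MCF-7 cells were exposed to vehicle or the indicated compound concentrations for 24 h. Phosphatidylserine exposure was then measured by flow cytometry after staining with FITC-labelled Annexin V and propidium iodide. Apoptotic cell fractions were read from dot plots relative to vehicle.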"}, "MCF7 [3]": {"test_system": "MCF7", "assay": "Cell cycle arrest in human MCF7 cells assessed as increase in p27 protein level at 5 uM after 12 to 24 hrs by immunoblotting method", "type": "functional, cell-based"}, "MCF7 [4]": {"test_system": "MCF7", "assay": "Induction of apoptosis in human MCF7 cells assessed as DNA fragmentation after 24 hrs by ELISA", "type": "functional, cell-based", "summary_of_the_method": "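MCF-7 cells were treated with compound, with 4-OHT alongside. DNA fragmentation was quantified after 24 h and expressed relative to a positive control set at 100%. Data are mean ± SEM of three independent experiments.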"}, "MCF7 [5]": {"test_system": "MCF7", "assay": "Cell cycle arrest in human MCF7 cells assessed as decrease in cyclin D1 mRNA level at 1 to 5 uM after 12 hrs by QRT-PCR method", "type": "functional, cell-based"}, "MDA-MB-231 [6]": {"test_system": "MDA-MB-231", "assay": "Cell cycle arrest in human MDA-MB-231 cells assessed as accumulation at G2 phase at 1 uM after 24 hrs using propidium iodide staining by flow cytometry (reference value: 18.75 %)", "type": "functional"}, "MCF7 [7]": {"test_system": "MCF7", "assay": "Induction of apoptosis in human MCF7 cells assessed as caspase-9 cleavage at 5 uM after 6 hrs by immunoblotting method", "type": "functional, cell-based"}, "MCF7 [8]": {"test_system": "MCF7", "assay": "Cell cycle arrest in human MCF7 cells assessed as accumulation at G2 phase at 5 uM after 24 hrs using propidium iodide staining by flow cytometry (reference value: 7.46 %)", "type": "functional"}, "[9]": {"assay": "Cytotoxicity against rat primary calvarial osteoblasts after 24 hrs by MTT assay", "type": "cell-based", "conditions": "calvarial osteoblast", "summary_of_the_method": "(§2)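 Vero, HEK-293 and primary rat calvarial osteoblasts were given vehicle or a range of concentrations for 24 h. Cell death was expressed as % relative to vehicle.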"}, "MCF7 [10]": {"test_system": "MCF7", "assay": "Antiproliferative activity against human MCF7 cells after 72 hrs by MTT assay", "type": "functional, cell-based", "conditions": "MCF7, 72 h", "summary_of_the_method": "(§3)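 MCF-7 (ER+ve) and MDA-MB-231 (ER-ve) breast cancer cells were exposed to compound or vehicle. Viability was read by MTT and expressed as % cell death versus vehicle, with 4-hydroxytamoxifen as positive control. IC50 came from three independent experiments, each in triplicate.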"}, "Mus musculus": {"test_system": "Mus musculus", "assay": "Toxicity in human MCF7 cells xenografted athymic nude mouse assessed as change in body weight at 16 mg/kg/day, po for 21 days measured up to 21 days relative to vehicle-treated control", "type": "organism-based", "design": "route oral", "conditions": "in vivo, 504 h"}, "MCF7 [11]": {"test_system": "MCF7", "assay": "Cytotoxicity against human MCF7 cells assessed as reduction in membrane integrity at IC50 by LDH release assay", "type": "functional, cell-based", "summary_of_the_method": "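Membrane integrity was assessed in MCF-7 cells exposed to a range of compound concentrations, by measuring LDH released into the culture medium.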"}, "MDA-MB-231 [12]": {"test_system": "MDA-MB-231", "assay": "Cell cycle arrest in human MDA-MB-231 cells assessed as accumulation at S phase at 5 uM after 24 hrs using propidium iodide staining by flow cytometry (reference value: 28.59 %)", "type": "functional"}, "[13]": {"assay": "Safety index, ratio of IC50 for HEK293 cells to IC50 for human MCF7 cells", "type": "toxicity, cell-based", "conditions": "HEK293 cells versus MCF7 cells, read-out: Ratio IC50", "summary_of_the_method": "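Cell death was assessed by MTT assay after 72 h exposure. The ratio was calculated as the HEK-293 IC50 divided by the MCF-7 EC50.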"}, "MCF7 [14]": {"test_system": "MCF7", "assay": "Induction of apoptosis in human MCF7 cells assessed as late apoptotic cells at 5 uM after 24 hrs using annexin V/PI staining by flow cytometry (reference value: 6.46 %)", "type": "functional", "summary_of_the_method": "as §1"}, "MCF7 [15]": {"test_system": "MCF7", "assay": "Cell cycle arrest in human MCF7 cells assessed as decrease in E2F mRNA level at 1 to 5 uM after 12 hrs by QRT-PCR method", "type": "functional, cell-based"}, "MCF7 [16]": {"test_system": "MCF7", "assay": "Induction of apoptosis in human MCF7 cells assessed as reduction in cell viability at 5 uM after 24 hrs by MTT assay in presence of zVAD-FMK", "type": "functional, cell-based"}, "MCF7 [17]": {"test_system": "MCF7", "assay": "Cell cycle arrest in human MCF7 cells assessed as apoptosis at 1 uM after 24 hrs using propidium iodide staining by flow cytometry (reference value: 0.06 %)", "type": "functional"}, "MDA-MB-231 [18]": {"test_system": "MDA-MB-231", "assay": "Cell cycle arrest in human MDA-MB-231 cells assessed as accumulation at G1 phase at 5 uM after 24 hrs using propidium iodide staining by flow cytometry (reference value: 52.67 %)", "type": "functional"}, "MCF7 [19]": {"test_system": "MCF7", "assay": "Induction of apoptosis in human MCF7 cells assessed as caspase-8 cleavage at 5 uM after 6 hrs by immunoblotting method", "type": "functional, cell-based"}, "MCF7 [20]": {"test_system": "MCF7", "assay": "Induction of apoptosis in human MCF7 cells assessed as early apoptotic cells at 1 uM after 24 hrs using annexin V/PI staining by flow cytometry (reference value: 3.19 %)", "type": "functional"}, "MDA-MB-231 [21]": {"test_system": "MDA-MB-231", "assay": "Cell cycle arrest in human MDA-MB-231 cells assessed as apoptosis at 5 uM after 24 hrs using propidium iodide staining by flow cytometry (reference value: 0.10 %)", "type": "functional"}, "MCF7 [22]": {"test_system": "MCF7", "assay": "Cell cycle arrest in human MCF7 cells assessed as accumulation at G1 phase at 3 uM after 24 hrs using propidium iodide staining by flow cytometry (reference value: 67.73 %)", "type": "functional"}, "MDA-MB-231 [23]": {"test_system": "MDA-MB-231", "assay": "Cell cycle arrest in human MDA-MB-231 cells assessed as apoptosis at 1 uM after 24 hrs using propidium iodide staining by flow cytometry (reference value: 0.10 %)", "type": "functional"}, "MCF7 [24]": {"test_system": "MCF7", "assay": "Cell cycle arrest in human MCF7 cells assessed as accumulation at G1 phase at 1 uM after 24 hrs using propidium iodide staining by flow cytometry (reference value: 67.73 %)", "type": "functional"}, "MCF7 [25]": {"test_system": "MCF7", "assay": "Cell cycle arrest in human MCF7 cells assessed as apoptosis at 3 uM after 24 hrs using propidium iodide staining by flow cytometry (reference value: 0.06 %)", "type": "functional"}, "MDA-MB-231 [26]": {"test_system": "MDA-MB-231", "assay": "Antiproliferative activity against human MDA-MB-231 cells after 24 hrs by MTT assay", "type": "functional, cell-based", "conditions": "MDA-MB-231, 24 h", "summary_of_the_method": "as §3"}, "MCF7 [27]": {"test_system": "MCF7", "assay": "Induction of apoptosis in human MCF7 cells assessed as late apoptotic cells at 1 uM after 24 hrs using annexin V/PI staining by flow cytometry (reference value: 6.46 %)", "type": "functional", "summary_of_the_method": "as §1"}, "MCF7 [28]": {"test_system": "MCF7", "assay": "Antitumor activity against human MCF7 cells xenografted in athymic nude mouse assessed as reduction in tumor volume at 16 mg/kg/day, po for 21 days measured after 21 days relative to control", "type": "functional", "design": "scale not given: the % may be the effect or the level left"}, "MCF7 [29]": {"test_system": "MCF7", "assay": "Cell cycle arrest in human MCF7 cells assessed as accumulation at S phase at 3 uM after 24 hrs using propidium iodide staining by flow cytometry (reference value: 24.81 %)", "type": "functional"}, "MDA-MB-231 [30]": {"test_system": "MDA-MB-231", "assay": "Antiproliferative activity against human MDA-MB-231 cells after 48 hrs by MTT assay", "type": "functional, cell-based", "conditions": "MDA-MB-231, 48 h", "summary_of_the_method": "as §3"}, "MCF7 [31]": {"test_system": "MCF7", "assay": "Cell cycle arrest in human MCF7 cells assessed as increase in p27 mRNA level at 1 to 5 uM after 12 hrs by QRT-PCR method", "type": "functional, cell-based"}, "MCF7 [32]": {"test_system": "MCF7", "assay": "Cell cycle arrest in human MCF7 cells assessed as accumulation at S phase at 5 uM after 24 hrs using propidium iodide staining by flow cytometry (reference value: 24.81 %)", "type": "functional"}, "Vero": {"test_system": "Vero", "assay": "Cytotoxicity against african green monkey Vero cells after 24 hrs by MTT assay", "type": "cell-based", "conditions": "chlorocebus sabaeus", "summary_of_the_method": "as §2"}}, "note": "pIC50: −log10 of the molar value. The source made the active and inactive calls. The rule behind the calls is not given here.", "data": [{"smiles": "Cc1ccc(S(=O)(=O)N2Cc3ccccc3OC[C@@H]2Cc2ccc(OCCN3CCCCCC3)cc2)cc1.Cl", "values": [{"measurement": "Activity", "setting": "MDA-MB-231 [1]", "result": 3.61, "unit": "%"}, {"measurement": "Activity", "setting": "MCF7 [2]", "result": 25.59, "unit": "%"}, {"measurement": "Activity", "setting": "MCF7 [3]", "result": "Active"}, {"measurement": "Activity", "setting": "MCF7 [4]", "result": "Dose-dependent effect"}, {"measurement": "Activity", "setting": "MCF7 [5]", "result": "Active"}, {"measurement": "Activity", "setting": "MDA-MB-231 [6]", "result": 7.46, "unit": "%"}, {"measurement": "Activity", "setting": "MCF7 [7]", "result": "Active"}, {"measurement": "Activity", "setting": "MCF7 [8]", "result": 6.44, "unit": "%"}, {"measurement": "Activity", "setting": "[9]", "result": "Non-toxic"}, {"measurement": "pIC50", "setting": "MCF7 [10]", "result": 5.74}, {"measurement": "Activity", "setting": "Mus musculus", "result": "Non-toxic"}, {"measurement": "Activity", "setting": "MCF7 [11]", "result": "inactive"}, {"measurement": "Activity", "setting": "MDA-MB-231 [12]", "result": 17.71, "unit": "%"}, {"measurement": "selectivity ratio", "setting": "[13]", "result": 16.4}, {"measurement": "Activity", "setting": "MCF7 [14]", "result": 35.77, "unit": "%"}, {"measurement": "Activity", "setting": "MCF7 [15]", "result": "Active"}, {"measurement": "Activity", "setting": "MCF7 [16]", "result": "Active"}, {"measurement": "Activity", "setting": "MCF7 [17]", "result": 2.59, "unit": "%"}, {"measurement": "Activity", "setting": "MDA-MB-231 [18]", "result": 75.82, "unit": "%"}, {"measurement": "Activity", "setting": "MCF7 [19]", "result": "Active"}, {"measurement": "Activity", "setting": "MCF7 [20]", "result": 15.13, "unit": "%"}, {"measurement": "Activity", "setting": "MDA-MB-231 [21]", "result": 1.47, "unit": "%"}, {"measurement": "Activity", "setting": "MCF7 [22]", "result": 86.96, "unit": "%"}, {"measurement": "Activity", "setting": "MDA-MB-231 [23]", "result": 0.6, "unit": "%"}, {"measurement": "Activity", "setting": "MCF7 [24]", "result": 74.1, "unit": "%"}, {"measurement": "Activity", "setting": "MCF7 [25]", "result": 0.52, "unit": "%"}, {"measurement": "pIC50", "setting": "MDA-MB-231 [26]", "result": 5.14}, {"measurement": "Activity", "setting": "MCF7 [27]", "result": 20.15, "unit": "%"}, {"measurement": "Activity", "setting": "MCF7 [28]", "result": 50, "unit": "%"}, {"measurement": "Activity", "setting": "MCF7 [29]", "result": 6.18, "unit": "%"}, {"measurement": "pIC50", "setting": "MDA-MB-231 [30]", "result": 5.26}, {"measurement": "Activity", "setting": "MCF7 [31]", "result": "Active"}, {"measurement": "Activity", "setting": "MCF7 [32]", "result": 7.34, "unit": "%"}, {"measurement": "Activity", "setting": "Vero", "result": "Non-toxic"}]}]}
